The record followed here is ChEMBL document CHEMBL4715800, “Synthesis and Antiviral Evaluation of Octadecyloxyethyl Benzyl 9-[(2-Phosphonomethoxy)ethyl]guanine (ODE-Bn-PMEG), a Potent Inhibitor of Transient HPV DNA Amplification” (J Med Chem, 2016).

Molecules are shown by their SMILES.

Holding throughout (format): ADME, cell-based
The nature of data set [1]: Drug uptake in HFF cells at 1 uM incubated for 1 to 48 hrs using [14C]-labelled compound by liquid scintillation counting. The conditions noted are these: human, time 1-48 hrs. An outline of the steps:
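HFF cells exposed to 1 μM [14C]-labelled compound for 1 to 48 h. Cell-associated radioactivity measured in duplicate to assess uptake.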

A short description of data set [2]: Drug level in HFF cells treated with 1 uM [14C]-labelled ODE-Bn-PMEG assessed as compound levels incubated for 48 hrs by liquid scintillation counting. The note with it: human.
Data set [3] in a line: Drug metabolism in HFF cells assessed as PMEGpp levels at 1 uM measured for 14 days using [14C]-labelled compound by liquid scintillation counting. The note with it: human, 336 h, TDE = time-dependent effect, time 14 day. An outline of the steps: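 After 48 h exposure to 1 μM [14C]-labelled compound, drug removed from HFF cells. Persistence of intracellular PMEGpp followed over time; average of two separate determinations.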

The nature of data set [4]: Drug metabolism in HFF cells assessed as PMEGp levels at 1 uM incubated for 48 hrs using [14C]-labelled compound by liquid scintillation counting. The note with it: human. An outline of the steps:
(§1)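 HFF cells exposed for 48 h to 1 μM [14C]-labelled compound, then drug removed. Intracellular PMEG, PMEGp and PMEGpp measured. Values are the average of two separate determinations.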

Data set [5] is described as follows: Drug metabolism in HFF cells assessed as PMEG levels at 1 uM incubated for 48 hrs using [14C]-labelled compound by liquid scintillation counting. The note with it: human. An outline of the steps: as §1

Regarding `Nc1nc2c(ncn2CCOCP(=O)(O)O)c(=O)[nH]1` [GS-438], the Drug uptake entry in data set [1] and in data set [2] was “Active” each time.
In the case of `CCCCCCCCCCCCCCCCCCOCCOP(=O)(COCCn1cnc2c(=O)[nH]c(N)nc21)OCc1ccccc1` (stereo unspecified), the Drug uptake result is given as “Tde” in data set [1] (TDE = time-dependent effect), “Metabolite_Detected” in data set [4] and “Metabolite_Detected” in data set [5]. The Drug metabolism entry in data set [3] is on record as “Tde”.
